What was measured:
[1] = system: Human immunodeficiency virus 1; assay: Antiviral activity against wild type HIV-1 3B infected in human MT4 cells assessed as inhibition of viral replication after 3 days by GFP reporter gene assay in presence of human serum; format: functional, organism-based; details: Human immunodeficiency virus 1, 3B, MT4, 72 h
[2] = system: Human immunodeficiency virus 1; assay: Ratio of EC50 for HIV-1 M3 harboring protease L10I, K20R, M36I, G48V, I62V, A71V, V82A, I93L mutant to EC50 for wild type HIV-1 3B; format: functional
[3] = system: Human immunodeficiency virus 1; assay: Antiviral activity against HIV-1 M2 harboring protease L10I, I13V, M46I, I50V, L63P, L76V mutant infected in human MT4 cells assessed as inhibition of viral replication after 3 days by GFP reporter gene assay; format: functional, organism-based; details: Human immunodeficiency virus 1, M2, MT4, 72 h
In short: (§1)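 Cell-based replication assay in MT4 cells carrying an LTR-GFP readout (HIV tat drives GFP). Serial compound concentrations were mixed with cells at 150 000 cells/mL and 200 CCID50 of virus, incubated 3 days at 37 °C, 5% CO2. Percent inhibition per concentration gave dose-response curves for EC50/pEC50. Run in quadruplicate. Mock-infected parallel cultures at the same concentrations gave CC50.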

[4] = system: Human immunodeficiency virus 1; assay: Antiviral activity against HIV-1 M3 harboring protease L10I, K20R, M36I, G48V, I62V, A71V, V82A, I93L mutant infected in human MT4 cells assessed as inhibition of viral replication after 3 days by GFP reporter gene assay; format: functional, organism-based; details: Human immunodeficiency virus 1, M3, MT4, 72 h; in short: as §1
[5] = system: Human immunodeficiency virus 1; assay: Antiviral activity against HIV-1 M1 harboring protease L10I, M46I, I64V, I84V, L90M, I93L mutant infected in human MT4 cells assessed as inhibition of viral replication after 3 days by GFP reporter gene assay; format: functional, organism-based; details: Human immunodeficiency virus 1, M1, MT4, 72 h; in short: as §1
[6] = system: Human immunodeficiency virus 1; assay: Ratio of EC50 for HIV-1 M2 harboring protease L10I, I13V, M46I, I50V, L63P, L76V mutant to EC50 for wild type HIV-1 3B; format: functional
[7] = system: Human immunodeficiency virus 1; assay: Ratio of EC50 for HIV-1 M1 harboring protease L10I, M46I, I64V, I84V, L90M, I93L mutant to EC50 for wild type HIV-1 3B; format: functional
[8] = system: Human immunodeficiency virus 1; assay: Antiviral activity against wild type HIV-1 3B infected in human MT4 cells assessed as inhibition of viral replication after 3 days by GFP reporter gene assay; format: functional, organism-based; details: Human immunodeficiency virus 1, 3B, MT4, 72 h
In short: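 MT4 cells (150 000 cells/mL) were infected with wild-type HIV-1/LAI at 200 CCID50 across a compound concentration range. Plates were incubated 3 days at 37 °C and 5% CO2. Replication was read as GFP driven by HIV-tat binding LTR sequences. EC50 was taken from dose-response curves of percent inhibition, in quadruplicate. Mock-infected parallel cultures gave CC50 from reduced GFP.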

Row | Compound | EC50 [1] [nM] | Ratio EC50 [2] | EC50 [3] [nM] | EC50 [4] [nM] | EC50 [5] [nM] | Ratio EC50 [6] | Ratio EC50 [7] | EC50 [8] [nM]
1 | CNc1nc2ccc(S(=O)(=O)N(CC(C)C)C[C@@H](O)[C@H](Cc3ccccc3)NC(=O)O[C@H]3CO[C@H]4OC[C@H](F)[C@H]43)cc2o1 | 8.4 | 0.9 | 2.8 | 0.7 | 0.8 | 4.1 | 1.2 | 0.7
2 | CC(C)CN(C[C@@H](O)[C@H](Cc1ccccc1)NC(=O)O[C@H]1CO[C@H]2OC[C@H](NC(=O)OCc3ccccc3)[C@H]21)S(=O)(=O)c1ccc(N)cc1 | 35.2 | 0.4 | 82.5 | 1.8 | 5.7 | 16 | 1.1 | 5
3 | CC(C)CN(C[C@@H](O)[C@H](Cc1ccccc1)NC(=O)O[C@H]1CO[C@H]2OC[C@H](OC(=O)NCc3ccccc3)[C@H]21)S(=O)(=O)c1ccc(N)cc1 | 30.4 | 0.9 | 124 | 5.2 | 15.5 | 22 | 3.2 | 5.8
4 | CC(C)CN(C[C@@H](O)[C@H](Cc1ccccc1)NC(=O)O[C@H]1CO[C@H]2OC[C@H](OCC(=O)NCc3ccccc3)[C@H]21)S(=O)(=O)c1ccc(N)cc1 | 93.5 | 0.6 | 35.2 | 9.3 | 10.8 | 2.2 | 0.7 | 16
5 | CC(C)CN(C[C@@H](O)[C@H](Cc1ccccc1)NC(=O)O[C@H]1CO[C@H]2OC[C@H](Cl)[C@H]21)S(=O)(=O)c1ccc(N)cc1 | 4.6 | 4 | 31.6 | 1.5 | 2.8 | 85 | 7.5 | 0.4
6 | CNc1nc2ccc(S(=O)(=O)N(CC(C)C)C[C@@H](O)[C@H](Cc3ccccc3)NC(=O)O[C@H]3CO[C@H]4OC[C@H](NC(=O)OCc5ccccc5)[C@H]43)cc2o1 | 16.6 | 0.3 | 7.5 | 1 | 2.4 | 2 | 0.6 | 3.8
7 | CNc1nc2ccc(S(=O)(=O)N(CC(C)C)C[C@@H](O)[C@H](Cc3ccccc3)NC(=O)O[C@H]3CO[C@H]4OC[C@H](OC(=O)NCc5ccccc5)[C@H]43)cc2o1 | 26.7 | 0.7 | 13.9 | 4 | 7.2 | 2.4 | 1.2 | 5.8
8 | CNc1nc2ccc(S(=O)(=O)N(CC(C)C)C[C@@H](O)[C@H](Cc3ccccc3)NC(=O)O[C@H]3CO[C@H]4OC[C@H](OCC(=O)NCc5ccccc5)[C@H]43)cc2o1 | 102 | 0.3 | 15.1 | 6.4 | 13.4 | 0.6 | 0.5 | 25
9 | CNC(=O)CO[C@H]1CO[C@@H]2OC[C@H](OC(=O)N[C@@H](Cc3ccccc3)[C@H](O)CN(CC(C)C)S(=O)(=O)c3ccc4nc(NC)oc4c3)[C@@H]21 | 376 | 0.1 | 204 | 68.5 | 151 | 0.4 | 0.3 | 460
10 | CNc1nc2ccc(S(=O)(=O)N(CC(C)C)C[C@@H](O)[C@H](Cc3ccccc3)NC(=O)O[C@H]3CO[C@H]4OC[C@H](OCC(=O)N(C)C)[C@H]43)cc2o1 | 243 | 0.2 | 83.8 | 50.4 | 102 | 0.3 | 0.4 | 249
11 | C=C(F)CO[C@H]1CO[C@@H]2OC[C@H](OC(=O)N[C@@H](Cc3ccccc3)[C@H](O)CN(CC(C)C)S(=O)(=O)c3ccc4nc(NC)oc4c3)[C@@H]21 | 2.2 | 1.4 | 2.3 | 0.5 | 0.8 | 6.1 | 1.2 | 0.4
12 | CNc1nc2ccc(S(=O)(=O)N(CC(C)C)C[C@@H](O)[C@H](Cc3ccccc3)NC(=O)O[C@H]3CO[C@H]4OC[C@H](OCCC(F)(F)F)[C@H]43)cc2o1 | 8.2 | 1.6 | 2.8 | 0.8 | 0.9 | 5.9 | 1.9 | 0.5
13 | CNc1nc2ccc(S(=O)(=O)N(CC(C)C)C[C@@H](O)[C@H](Cc3ccccc3)NC(=O)O[C@H]3CO[C@H]4OC[C@H](Cl)[C@H]43)cc2o1 | 4.2 | 1.6 | 2.1 | 0.7 | 0.7 | 4.6 | 1.6 | 0.5
14 | COc1ccc(S(=O)(=O)N(CC(C)C)C[C@@H](O)[C@H](Cc2ccccc2)NC(=O)O[C@H]2CO[C@H]3OC[C@H](O)[C@H]32)cc1 | 12.4 | 0.2 | 6.7 | 1.6 | 6.9 | 1 | 1.1 | 6.5
15 | COc1ccc(S(=O)(=O)N(CC(C)C)C[C@@H](O)[C@H](Cc2ccccc2)NC(=O)O[C@H]2CO[C@H]3OC[C@H](OCC(=O)NCc4ccccc4)[C@H]32)cc1 | 4.6 | 1.7 | 4.4 | 1 | 3.3 | 7.5 | 5.6 | 0.6
16 | CNC(=O)CO[C@H]1CO[C@@H]2OC[C@H](OC(=O)N[C@@H](Cc3ccccc3)[C@H](O)CN(CC(C)C)S(=O)(=O)c3ccc(OC)cc3)[C@@H]21 | 16.1 | 1.2 | 15.7 | 8.3 | 14.3 | 2.3 | 2.1 | 6.9
17 | COc1ccc(S(=O)(=O)N(CC(C)C)C[C@@H](O)[C@H](Cc2ccccc2)NC(=O)O[C@H]2CO[C@H]3OC[C@H](OCC(=O)N(C)C)[C@H]32)cc1 | 7 | 0.8 | 11.5 | 2.9 | 7 | 3 | 1.8 | 3.8

From ChEMBL document CHEMBL3425439, “Disubstituted Bis-THF Moieties as New P2 Ligands in Nonpeptidal HIV-1 Protease Inhibitors (II)” (J Med Chem, 2015)
